Measured values from ChEMBL document CHEMBL1128590, “erbB-2 oncogene inhibition by geldanamycin derivatives: synthesis, mechanism of action, and structure-activity relationships” (J Med Chem, 1995).
Active and inactive are the calls of the source. The calls are words filed in the database; no cut-off is given here.

Tests used:
SK-BR-3 = experiment: In vitro inhibition of p185 erbB-2 oncoprotein in human breast cancer SK-BR-3 cells; type: functional, cell-based
Method in brief: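 Cellular assay with read-out as depletion of p185 erbB-2 protein after drug treatment of the cells. This depletion tracks inhibition of p185 autophosphorylation.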

Mus musculus [1] = experiment: In vivo inhibition of p185 phosphotyrosine in nu/nu nude mice bearing Fisher rat embryo cells transfected with human erbB-2 (inactive); type: functional, organism-based
Mus musculus [2] = experiment: In vivo inhibition of p185 phosphotyrosine in nu/nu nude mice bearing Fisher rat embryo cells transfected with human erbB-2; type: functional; parameters: concentration or dose not given beside the values

## C=CCNC1=C2C[C@@H](C)C[C@H](OC)[C@H](OC(=O)NS(=O)(=O)N3CN(C)C3)[C@@H](C)/C=C(\C)[C@H](OC(N)=O)[C@@H](OC)/C=C\C=C(/C)C(=O)NC(=CC1=O)C2=O
SK-BR-3
  IC50: > 2500 nM

## CO[C@H]1/C=C\C=C(/C)C(=O)NC2=CC(=O)C(N3CCC3)=C(C[C@@H](C)C[C@H](OC)[C@H](OC(=O)NS(=O)(=O)NC(C)C)[C@@H](C)/C=C(\C)[C@@H]1OC(N)=O)C2=O
Mus musculus [1]
  inhibition: inactive
SK-BR-3
  IC50: 140 nM

## CO[C@H]1C[C@H](C)CC2=C(NC(C)C)C(=O)C=C(NC(=O)/C(C)=C/C=C\[C@H](OC)[C@@H](OC(N)=O)/C(C)=C/[C@H](C)/C1=N/O)C2=O
SK-BR-3
  IC50: 270 nM

## CO[C@H]1/C=C\C=C(/C)C(=O)NC2=CC(=O)C(N3CCC3)=C(C[C@@H](C)C[C@H](OC)[C@H](O)[C@@H](C)/C=C(\C)[C@@H]1/N=C(/N)S)C2=O
SK-BR-3
  IC50: 1700 nM

## CO[C@H]1/C=C\C=C(/C)C(=O)NC2=CC(=O)C(NC3CCC3)=C(C[C@@H](C)C[C@H](OC)[C@H](O)[C@@H](C)/C=C(\C)C1=O)C2=O
SK-BR-3
  IC50: > 3700 nM

## CO[C@H]1/C=C\C=C(/C)C(=O)N(CC(=O)c2ccc(N=[N+]=[N-])c(I)c2)C2=CC(=O)C(N)=C(C[C@@H](C)C[C@H](OC)[C@H](O)[C@@H](C)/C=C(\C)[C@@H]1OC(N)=O)C2=O
SK-BR-3
  IC50: 140 nM

## CNC1=C2C[C@@H](C)C[C@H](OC)C(=O)[C@@H](C)/C=C(\C)[C@H](OC(N)=O)[C@@H](OC)/C=C\C=C(/C)C(=O)NC(=CC1=O)C2=O
Mus musculus [1]
  inhibition: inactive
SK-BR-3
  IC50: 34 nM

## CO[C@H]1/C=C\C=C(/C)C(=O)N(CC(=O)c2ccccc2)C2=CC(=O)C(N)=C(C[C@@H](C)C[C@H](OC)[C@H](O)[C@@H](C)/C=C(\C)[C@@H]1OC(N)=O)C2=O
SK-BR-3
  IC50: 300 nM

## C=CCNC1=C2C[C@@H](C)C[C@H](OC)[C@H](OC(=O)NS(=O)(=O)N3CCC3)[C@@H](C)/C=C(\C)[C@H](OC(N)=O)[C@@H](OC)/C=C\C=C(/C)C(=O)NC(=CC1=O)C2=O
SK-BR-3
  IC50: 800 nM

## CO[C@H]1/C=C\C=C(/C)C(=O)NC2=CC(=O)C(N3CCC3)=C(C[C@@H](C)C[C@H](OC)[C@H](OC(N)=O)[C@@H](C)/C=C(\C)[C@@H]1OC(N)=O)C2=O
Mus musculus [1]
  inhibition: inactive
SK-BR-3
  IC50: 50 nM

## COc1ccc(C(=O)CN2C(=O)/C(C)=C/C=C\[C@H](OC)[C@@H](OC(N)=O)/C(C)=C/[C@H](C)[C@@H](O)[C@@H](OC)C[C@H](C)CC3=C(N)C(=O)C=C2C3=O)cc1
SK-BR-3
  IC50: 1200 nM

## C=CCNC1=C2C[C@@H](C)C[C@H](OC)[C@@H](F)[C@@H](C)/C=C(\C)[C@H](OC(N)=O)[C@@H](OC)/C=C\C=C(/C)C(=O)NC(=CC1=O)C2=O
Mus musculus [2]
  Inhibition: 50%
SK-BR-3
  IC50: 260 nM

## CO[C@H]1/C=C\C=C(/C)C(=O)NC2=CC(=O)C(N3CCC3)=C(C[C@@H](C)C[C@H](OC)[C@H](O)[C@@H](C)/C=C(\C)[C@@H]1NC(N)=O)C2=O
SK-BR-3
  IC50: 2600 nM

## CO[C@H]1/C=C\C=C(/C)C(=O)N(CC(=O)c2ccc3ccccc3c2)C2=CC(=O)C(N)=C(C[C@@H](C)C[C@H](OC)[C@H](O)[C@@H](C)/C=C(\C)[C@@H]1OC(N)=O)C2=O
Mus musculus [1]
  inhibition: inactive
SK-BR-3
  IC50: 200 nM

## COc1ccccc1C(=O)CN1C(=O)/C(C)=C/C=C\[C@H](OC)[C@@H](OC(N)=O)/C(C)=C/[C@H](C)[C@@H](O)[C@@H](OC)C[C@H](C)CC2=C(N)C(=O)C=C1C2=O
Mus musculus [2]
  Inhibition: 50%
SK-BR-3
  IC50: 600 nM

## CO[C@H]1/C=C\C=C(/C)C(=O)N(CC(=O)c2ccc(Cl)c(Cl)c2)C2=CC(=O)C(N)=C(C[C@@H](C)C[C@H](OC)[C@H](O)[C@@H](C)/C=C(\C)[C@@H]1OC(N)=O)C2=O
Mus musculus [1]
  inhibition: inactive
SK-BR-3
  IC50: 80 nM

## CO[C@H]1/C=C\C=C(/C)C(=O)NC2=CC(=O)C(N)=C(C[C@@H](C)C[C@H](OC)[C@H](O)[C@@H](C)/C=C(\C)[C@@H]1O)C2=O
SK-BR-3
  IC50: > 3900 nM

## C=CCNC1=C2C[C@@H](C)C[C@H](OC)[C@@H](F)[C@@H](C)/C=C(\C)[C@H](OC(N)=O)[C@@H](OC)CC/C=C(\C)C(=O)NC(=CC1=O)C2=O
Mus musculus [1]
  inhibition: inactive
SK-BR-3
  IC50: 1200 nM

## CO[C@H]1/C=C\C=C(/C)C(=O)NC2=CC(=O)C(NC3CC3)=C(C[C@@H](C)C[C@H](OC)[C@@H](F)[C@@H](C)/C=C(\C)[C@@H]1OC(N)=O)C2=O
SK-BR-3
  IC50: 500 nM

## COC1=C2C[C@@H](C)C[C@H](OC)[C@H](O)[C@@H](C)/C=C(\C)[C@H](OC(N)=O)[C@@H](OC)/C=C\C=C(/C)C(=O)NC(=CC1=O)C2=O
Mus musculus [1]
  inhibition: inactive

## COC(=O)/C(C)=C\C=C\[C@H](OC)[C@@H](OC(N)=O)/C(C)=C/[C@H](C)[C@@H](O)[C@H](C[C@H](C)CC1=C(N2CCC2)C(O)=CC(=N)C1=O)OC
SK-BR-3
  IC50: > 3200 nM

## CO[C@H]1/C=C\C=C(/C)C(=O)NC2=CC(=O)C(N3CCC3)=C(C[C@@H](C)C[C@H](OC)[C@H](O)[C@@H](C)/C=C(\C)[C@@H]1OC(=O)C(=O)O)C2=O
SK-BR-3
  IC50: 1000 nM

## C=CCNC1=C2C[C@@H](C)C[C@H](OC)[C@H](O)[C@@H](C)/C=C(\C)[C@H](OC(=O)CN)[C@@H](OC)/C=C\C=C(/C)C(=O)NC(=CC1=O)C2=O
SK-BR-3
  IC50: > 3300 nM

## CO[C@H]1/C=C\C=C(/C)C(=O)NC2=CC(=O)C(N3CCC3)=C(C[C@@H](C)C[C@H](OC)[C@H](O)[C@@H](C)/C=C(\C)[C@@H]1O)C2=O
SK-BR-3
  IC50: 1290 nM

## CO[C@H]1C[C@H](C)CC2=C(N3CCC3)C(=O)C=C(NC(=O)/C(C)=C/C=C\[C@H](OC)[C@@H](OC(N)=O)/C(C)=C/[C@H](C)/C1=N/O)C2=O
Mus musculus [1]
  inhibition: inactive
SK-BR-3
  IC50: 1100 nM

## CO[C@H]1/C=C\C=C(/C)C(=O)NC2=CC(=O)C(NC(C)C)=C(C[C@@H](C)C[C@H](OC)[C@H](O)[C@@H](C)/C=C(\C)[C@@H]1OC(N)=O)C2=O
Mus musculus [2]
  Inhibition: 87%

## CO[C@H]1/C=C\C=C(/C)C(=O)N(CC(C)=O)C2=CC(=O)C(N)=C(C[C@@H](C)C[C@H](OC)[C@H](O)[C@@H](C)/C=C(\C)[C@@H]1OC(N)=O)C2=O
SK-BR-3
  IC50: 830 nM

## CO[C@H]1/C=C\C=C(/C)C(=O)NC2=CC(=O)C(N3CCC3)=C(C[C@@H](C)C[C@H](OC)[C@H](O)[C@@H](C)/C=C(\C)[C@@H]1OC(N)=O)C2=O
Mus musculus [2]
  Inhibition: 61%

## CO[C@H]1/C=C\C=C(/C)C(=O)N(CC(=O)c2cccc3ccccc23)C2=CC(=O)C(N)=C(C[C@@H](C)C[C@H](OC)[C@H](O)[C@@H](C)/C=C(\C)[C@@H]1OC(N)=O)C2=O
Mus musculus [1]
  inhibition: inactive
SK-BR-3
  IC50: 70 nM

## CO[C@H]1C[C@H](C)CC2=C(N)C(=O)C=C(NC(=O)/C(C)=C/CC[C@H](OC)[C@@H](OC(N)=O)/C(C)=C/[C@H](C)[C@H]1O)C2=O
Mus musculus [2]
  Inhibition: 45%
SK-BR-3
  IC50: 37 nM

## C=CCNC1=C2C[C@@H](C)C[C@H](OC)C(=O)[C@@H](C)/C=C(\C)[C@H](OC(N)=O)[C@@H](OC)/C=C\C=C(/C)C(=O)NC(=CC1=O)C2=O
SK-BR-3
  IC50: 220 nM

## CO[C@H]1/C=C\C=C(/C)C(=O)N(CC(=O)c2ccc([N+](=O)[O-])cc2)C2=CC(=O)C(N)=C(C[C@@H](C)C[C@H](OC)[C@H](O)[C@@H](C)/C=C(\C)[C@@H]1OC(N)=O)C2=O
SK-BR-3
  IC50: 90 nM

## CNC1=C2C[C@@H](C)C[C@H](OC)[C@H](O)[C@@H](C)/C=C(\C)[C@H](OC(N)=O)[C@@H](OC)/C=C\C=C(/C)C(=O)NC(=CC1=O)C2=O
Mus musculus [2]
  Inhibition: 18%

## C=CCNC1=C2C[C@@H](C)C[C@H](OC)[C@H](O)[C@@H](C)/C=C(\C)[C@H](OC(N)=O)[C@@H](OC)/C=C\C=C(/C)C(=O)NC(=CC1=O)C2=O [TANESPIMYCIN]
Mus musculus [2]
  Inhibition: 56%

## CO[C@H]1C[C@H](C)CC2=C(N3CCC3)C(=O)C=C(NC(=O)/C(C)=C/C=C\[C@H](OC)[C@@H](OC(N)=O)/C(C)=C/[C@H](C)C1=O)C2=O
Mus musculus [1]
  inhibition: inactive
SK-BR-3
  IC50: 34 nM

## CO[C@H]1/C=C\C=C(/C)C(=O)N(CC(=O)c2ccc(N=[N+]=[N-])cc2)C2=CC(=O)C(N3CCC3)=C(C[C@@H](C)C[C@H](OC)[C@H](O)[C@@H](C)/C=C(\C)[C@@H]1OC(N)=O)C2=O
SK-BR-3
  IC50: 1900 nM

## CO[C@H]1/C=C\C=C(/C)C(=O)N(CC(=O)c2ccc(N=[N+]=[N-])cc2)C2=CC(=O)C(N)=C(C[C@@H](C)C[C@H](OC)[C@H](O)[C@@H](C)/C=C(\C)[C@@H]1OC(N)=O)C2=O
SK-BR-3
  IC50: 230 nM

## C=CCN[C@H]1[C@@H](OC)C[C@H](C)CC2=C(NC)C(=O)C=C(NC(=O)/C(C)=C/C=C\[C@H](OC)[C@@H](OC(N)=O)/C(C)=C/[C@@H]1C)C2=O
SK-BR-3
  IC50: 1000 nM

## CNC1=C2C[C@@H](C)C[C@H](OC)[C@H](NCc3ccccc3)[C@@H](C)/C=C(\C)[C@H](OC(N)=O)[C@@H](OC)/C=C\C=C(/C)C(=O)NC(=CC1=O)C2=O
SK-BR-3
  IC50: 850 nM

## CO[C@H]1/C=C\C=C(/C)C(=O)N(Cc2ccccn2)C2=CC(=O)C(N)=C(C[C@@H](C)C[C@H](OC)[C@H](O)[C@@H](C)/C=C(\C)[C@@H]1OC(N)=O)C2=O
SK-BR-3
  IC50: > 3100 nM

## C=CCNC1=C2C[C@@H](C)C[C@H](OC)[C@H](OC(=O)NS(=O)(=O)NC(C)C)[C@@H](C)/C=C(\C)[C@H](OC(N)=O)[C@@H](OC)/C=C\C=C(/C)C(=O)NC(=CC1=O)C2=O
SK-BR-3
  IC50: 1070 nM

## CO[C@H]1/C=C\C=C(/C)C(=O)NC2=CC(=O)C(N3CCC3)=C(C[C@@H](C)C[C@H](OC)[C@@H](F)[C@@H](C)/C=C(\C)[C@@H]1OC(N)=O)C2=O
Mus musculus [1]
  inhibition: inactive
SK-BR-3
  IC50: 170 nM

## C=CCNC1=C2C[C@@H](C)C[C@H](OC)[C@H](O)[C@@H](C)/C=C(\C)[C@H](OC(=O)NCC)[C@@H](OC)/C=C\C=C(/C)C(=O)NC(=CC1=O)C2=O
SK-BR-3
  IC50: > 3300 nM

## CO[C@H]1C[C@H](C)CC2=C(N3CCC3)C(=O)C=C(NC(=O)/C(C)=C/CC[C@H](OC)[C@@H](OC(N)=O)/C(C)=C/[C@H](C)[C@@H]1F)C2=O
Mus musculus [1]
  inhibition: inactive
SK-BR-3
  IC50: 40 nM

## COc1ccccc1C(=O)CN1C(=O)/C(C)=C/CC[C@H](OC)[C@@H](OC(N)=O)/C(C)=C/[C@H](C)[C@@H](O)[C@@H](OC)C[C@H](C)CC2=C(N)C(=O)C=C1C2=O
SK-BR-3
  IC50: 200 nM

## CO[C@H]1/C=C\C=C(/C)C(=O)NC2=CC(=O)C(N3CCC3)=C(C[C@@H](C)C[C@H](OC)[C@H](OC(=O)NS(=O)(=O)N3CCN(C)CC3)[C@@H](C)/C=C(\C)[C@@H]1OC(N)=O)C2=O
Mus musculus [1]
  inhibition: inactive
SK-BR-3
  IC50: 190 nM
